The source of these data is paper PMC10716778 (The Journal of Biological Chemistry, 2023).

Broadly, the MIC is the lowest concentration that inhibits growth of the organism. By kcat is commonly meant the maximal rate divided by the concentration of active sites. A word on the Km: it is the concentration of substrate that gives half-maximal velocity. As usually defined, the IC50 is the concentration that inhibits the measured activity by half. Lower therefore signals inhibition by little substance. One may read the kcat/Km as the turnover number divided by the Michaelis constant.

In brackets after ≈: the same amount, converted by molar mass.

The test system of data set [1] is Escherichia coli Top10 vector control (no β-lactamase). As to the kind of experiment: MIC by broth dilution, E. coli vector control. Type of data set: cell-based. (Broth dilution looks for growth in wells or tubes with falling amounts of substance.)
The test system of data set [2] is Escherichia coli expressing KPC-2. In words: MIC by broth dilution, E. coli expressing KPC-2. Type of data set: cell-based.
For data set [3], the system named is Escherichia coli expressing KPC-44. In words: MIC by broth dilution, E. coli expressing KPC-44. Type of data set: cell-based. To be noted: for fold lower MIC than WT KPC-2: E. coli expressing KPC-44 vs KPC-2; for MIC: Escherichia coli.
In data set [4] the target is T1, KPC-44 (Klebsiella pneumoniae, UniProt Q9F663, DUP260-274). It is filed as biochemical. Particulars: for kcat / Km: substrate hydrolysis by KPC-44, 30 °C; for kcat: 50 mM sodium phosphate pH 7; for Km: pH 7; for fold lower kcat than KPC-2 / fold lower kcat/KM than KPC-2: KPC-44 vs KPC-2.
Data set [5] concerns the target T2, KPC-2 (Klebsiella pneumoniae, UniProt Q9F663). As to the kind of experiment: Decarbamylation/deborylation rate. It is filed as biochemical. Particulars: jump dilution, 30 °C. In outline: (§1)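 It was then diluted 100-fold into the same buffer and added to 200 μM nitrocefin at 1:10. Recovery of activity was followed continuously at A482, 30 °C. Vaborbactam deborylation was run the same way.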

The target of data set [6] is T1, KPC-44. As to the kind of experiment: Decarbamylation/deborylation rate. It is filed as biochemical. Particulars: for k-2: KPC-44, jump dilution, 30 °C. In outline: as §1
Data set [7] addresses T1, KPC-44. As to the kind of experiment: Inhibition of nitrocefin hydrolysis. Type of data set: biochemical.
For data set [8], the target named is T2, KPC-2. In words: Steady-state kinetics of β-lactam hydrolysis by KPC-2. To be noted: substrate hydrolysis by KPC-2; 30 °C, 50 mM sodium phosphate pH 7.
For data set [9], the target named is T2, KPC-2. As to the kind of experiment: Inhibition of nitrocefin hydrolysis. It is filed as biochemical.
In data set [10] the test system is CC(C)(O/N=C(\C(=O)N[C@@H]1C(=O)N2C(C(=O)[O-])=C(C[n+]3ccccc3)CS[C@H]12)c1csc(N)n1)C(=O)O. As to the kind of experiment: purified protein, by the assay type. Particulars: other: substrate hydrolysis by KPC-2, 30 °C, pH 7.
Data set [11] deals with C[C@@H](O)[C@H]1C(=O)N2C(C(=O)O)=C(SCCN=CN)C[C@H]12. In words: purified protein, by the assay type. To be noted: other: substrate hydrolysis by KPC-2, 30 °C, pH 7.
In data set [12] the test system is C[C@@H](O)[C@H]1C(=O)N2C(C(=O)O)=C(S[C@@H]3CN[C@H](C(=O)N(C)C)C3)[C@H](C)[C@H]12. As to the kind of experiment: purified protein, by the assay type. Particulars: other: substrate hydrolysis by KPC-2, 30 °C, pH 7.

Regarding `CC1(C)S[C@@H]2[C@H](NC(=O)[C@H](N)c3ccccc3)C(=O)N2[C@H]1C(=O)O` [Ampicillin], the figures for the MIC in [1], in data set [2] and in data set [3] were 4 µg/mL (≈ 11.4 µM), 128 µg/mL (≈ 366 µM) and 64 µg/mL (≈ 183 µM), respectively. In data set [3], the “fold lower MIC than WT KPC-2” value was found to be 2 fold. The kcat on KPC-44 [4] was found to be 126 ± 5 s⁻¹. For the same molecule, on KPC-44 [4], the Michaelis-Menten constant (Km) is 232 ± 22 µM.
With `NC(=O)[C@@H]1CC[C@@H]2CN1C(=O)N2OS(=O)(=O)O` [Avibactam], the k-2 result on KPC-2 [5] is “(9.6 ± 0.020) × 10^−5 s^−1”; at KPC-44 [6], “(7.1 ± 0.32) × 10^−5 s^−1”.
As to `CC(C)(O/N=C(\C(=O)N[C@@H]1C(=O)N2C(C(=O)[O-])=C(C[n+]3ccccc3)CS[C@H]12)c1csc(N)n1)C(=O)O` [Ceftazidime], the MIC in [1] is 0.5 µg/mL (≈ 0.915 µM); in data set [2], 2 µg/mL (≈ 3.66 µM); in data set [3], 8 µg/mL (≈ 14.6 µM).
For the molecule `O=C(O)[C@H]1/C(=C/CO)O[C@@H]2CC(=O)N21` [Clavulanate], the IC50 against KPC-44 [7] came out at 4800 ± 170 nM.
As to `C[C@@H](O)[C@H]1C(=O)N2C(C(=O)O)=C(SCCN=CN)C[C@H]12` [Imipenem], the lowest concentration to inhibit growth in data set [1] (MIC) was 0.25 µg/mL (≈ 0.835 µM). Also, in data set [2], the lowest concentration to inhibit growth (MIC) was 1.5 µg/mL (≈ 5.01 µM). In data set [3], the “fold lower MIC than WT KPC-2” value was 2 fold and inhibition of growth (MIC) required 0.75 µg/mL (≈ 2.51 µM). In data set [3] (E. coli expressing KPC-44 vs no β-lactamase control), the “fold higher MIC than negative control” value is listed as 3 fold. On KPC-44 [4], the “fold lower kcat than KPC-2” value was 8 fold, the “fold lower kcat/KM than KPC-2” value was 4 fold, the kcat was found to be 6.4 ± 0.33 s⁻¹ and the Km was 57 ± 7.1 µM.
In data set [1], `C[C@@H](O)[C@H]1C(=O)N2C(C(=O)O)=C(S[C@@H]3CN[C@H](C(=O)N(C)C)C3)[C@H](C)[C@H]12` [Meropenem] registered an MIC of 0.25 µg/mL (≈ 0.652 µM). This molecule also returned an MIC in data set [2] of 0.375 µg/mL (≈ 0.978 µM). The molecule further displayed an MIC in [3] of 0.25 µg/mL (≈ 0.652 µM). For the same molecule, on KPC-44 [4], the “fold lower kcat than KPC-2” value worked out at 7 fold, the “fold lower kcat/KM than KPC-2” value came to 3 fold, the kcat came out at 0.46 ± 0.022 s⁻¹ and the Km was 7.3 ± 1.4 µM.
Consider `O=C(Cc1cccs1)N[C@@H]1C(=O)N2C(C(=O)O)=C(/C=C/c3ccc([N+](=O)[O-])cc3[N+](=O)[O-])CS[C@H]12` [Nitrocefin], for which the kcat on KPC-44 [4] worked out at 20 ± 0.67 s⁻¹; at KPC-2 [8], 130 ± 2.2 s⁻¹. In addition, the Km on KPC-44 [4] was 16 ± 1.4 µM.
In the case of `O=C(O)C[C@@H]1CC[C@H](NC(=O)Cc2cccs2)B(O)O1` [Vaborbactam], the IC50 at KPC-2 [9] is 130 ± 5.4 nM; against KPC-44 [7], 220 ± 0.92 nM. Moreover, the “fold difference in IC50 (less potent versus KPC-44 compared to KPC-2)” value on KPC-44 [7] (KPC-44 vs KPC-2) is recorded as “less than 2 fold”. Further, the k-2 entry on KPC-2 [5] was “(1.2 ± 0.014) × 10^−5 s^−1”; on KPC-44 [6] it was “(2.9 ± 0.047) × 10^−5 s^−1”. Besides, at KPC-44 [6] (KPC-44 vs KPC-2), the “fold higher k-2 than KPC-2” value was determined as 3 fold.
Regarding KPC-2 (Klebsiella pneumoniae), in data set [10], the kcat was over 0.8 s⁻¹ and the kcat/Km was determined as 1100 ± 66 M⁻¹ s⁻¹. In data set [11], the Km stood at 130 ± 33 µM, the kcat turned out to be 50 ± 4.5 s⁻¹ and the kcat/Km turned out to be 380000 ± 100000 M⁻¹ s⁻¹. Besides, in [12], the Km is 19 ± 2.9 µM, the kcat is 3.3 ± 0.18 s⁻¹ and the kcat/Km was 170000 ± 28000 M⁻¹ s⁻¹.
